According to ChEMBL document CHEMBL1124216, “A novel class of potential central nervous system agents. 3-Phenyl-2-(1-piperazinyl)-5H-1-benzazepines” (1988):

Columns and labels:
Assay type in all cases: functional
[1] = test system: Mus musculus; assay: Antiexploratory activity (EXPL) of mice determined by an antimex activity meter, 10 mg/kg of dose was administered perorally; Moderate inhibition (51-71%); conditions: route oral
[2] = test system: Canis familiaris; assay: Inhibition of apomorphine induced emesis in dogs at 1 mg/kg of dose.; conditions: Canis lupus familiaris
Summary of the method: (§1)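 Beagle dogs (10-15 kg), groups of three, given compound po in a gelatin capsule; 2 h later apomorphine hydrochloride 0.3 mg/kg sc. Vomiting counted for 1 h; mean inhibition as percent of control. ED50 is the dose giving 50% inhibition of emesis, by Litchfield-Wilcoxon.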

[3] = test system: Mus musculus; assay: Exploratory activity of mice determined by an antimex activity meter, 10 mg/kg of dose was administered perorally; conditions: route oral
[4] = test system: Mus musculus; assay: Exploratory activity of mice determined by an antimex activity meter, 50 mg/kg of dose was administered perorally; conditions: Mus musculus, po
Summary of the method: (§2)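 Male Std-ddY mice (20-25 g), five per dose; compound in 0.5% aqueous tragacanth given orally. Two hours later each mouse placed in an Animex activity meter cage and locomotor activity counted for 3 min. Mean suppression expressed as percent inhibition of control; ED50 by Litchfield-Wilcoxon.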

[5] = test system: Mus musculus; assay: 3,4 -Dihydroxy phenylacetic acid (DOPAC) levels in mouse brain at 10 mg/kg dose.
Summary of the method: (§3)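 Male Std-ddY mice, 20-25 g, dosed orally with compound in 0.5% aqueous tragacanth. DOPAC was measured fluorometrically after purification by column chromatography on Sephadex G-10 and QAE-Sephadex. Brains from five mice per compound were pooled for each determination.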

[6] = test system: Mus musculus; assay: The homovanillic acid (HVA) levels in mouse brain at 50 mg/kg of dose.
Summary of the method: (§4)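 Mice dosed orally in 0.5% aqueous tragacanth; brains of five mice per compound pooled. Homovanillic acid measured in brain extracts and reported as brain level.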

[7] = test system: Mus musculus; assay: The homovanillic acid (HVA) levels in mouse brain at 10 mg/kg of dose.; summary of the method: as §4
[8] = test system: Mus musculus; assay: 3,4 -Dihydroxy phenylacetic acid (DOPAC) levels in mouse brain at 50 mg/kg dose.; summary of the method: as §3
[9] = test system: Mus musculus; assay: Antiexploratory activity (EXPL) of mice determined by an antimex activity meter, 50 mg/kg of dose was administered perorally; Potent inhibition; conditions: route oral
[10] = test system: Mus musculus; assay: Antireserpine activity (RES) of mice after peroral administration of 100 mg/kg of compound; […]; conditions: route oral
[11] = test system: Mus musculus; assay: Antitremorine activity(TRM) of mice after peroral administration of 100 mg/kg of compound; No inhibition; conditions: route oral
[12] = test system: Mus musculus; assay: Antiexploratory activity (EXPL) of mice determined by an antimex activity meter, 100 mg/kg of dose was administered perorally; No inhibition; conditions: route oral
[13] = test system: Mus musculus; assay: Antimaximal electroshock seizure (MES) activity in mice after peroral administration of 100 mg/kg of compound; 0/5; conditions: route oral
[14] = test system: Mus musculus; assay: Antitremorine activity(TRM) of mice after peroral administration of 100 mg/kg of compound; conditions: route oral
[15] = test system: Mus musculus; assay: Antimaximal electroshock seizure activity was determined in mice when administered perorally; conditions: po
[16] = test system: Mus musculus; assay: Antireserpine activity (RES) of mice after peroral administration of 100 mg/kg of compound; conditions: route oral
[17] = test system: Mus musculus; assay: Antimaximal electroshock seizure (MES) activity in mice after peroral administration of 100 mg/kg of compound; 4/5; conditions: route oral
[18] = test system: Mus musculus; assay: Antimaximal electroshock seizure (MES) activity in mice after peroral administration of 10 mg/kg of compound; 0/5; conditions: route oral
[19] = test system: Mus musculus; assay: Antipentylene tetrazole activity was determined in mice when administered perorally; conditions: po
Summary of the method: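 Groups of five male Std-ddY mice received compound orally in 0.5% tragacanth, then pentylenetetrazole 175 mg/kg ip. Blockade of the tonic extensor component scored as anticonvulsant. ED50 was the dose protecting 50% of animals (Litchfield-Wilcoxon).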

[20] = test system: Mus musculus; assay: Antiexploratory activity (EXPL) of mice determined by an antimex activity meter, 100 mg/kg of dose was administered perorally; conditions: route oral
[21] = test system: Mus musculus; assay: Antireserpine activity (RES) of mice after peroral administration of 100 mg/kg of compound; No inhibition; conditions: route oral
[22] = test system: Mus musculus; assay: Antitremorine activity(TRM) of mice after peroral administration of 10 mg/kg of compound; Slight inhibition (31-50%); conditions: route oral
[23] = test system: Canis familiaris; assay: Inhibition of apomorphine induced emesis in dogs when administered perorally; conditions: Canis lupus familiaris, po; summary of the method: as §1
[24] = test system: Mus musculus; assay: Exploratory activity of mice determined by an antimex activity meter, when administered perorally; conditions: po; summary of the method: as §2
[25] = test system: Mus musculus; assay: Antiexploratory activity (EXPL) of mice determined by an antimex activity meter, 50 mg/kg of dose was administered perorally; potent inhibition; conditions: route oral
[26] = test system: Mus musculus; assay: Antiexploratory activity (EXPL) of mice determined by an antimex activity meter, 10 mg/kg of dose was administered perorally; Slight inhibition (31-50%); conditions: route oral
[27] = test system: Mus musculus; assay: Antireserpine activity (RES) of mice after peroral administration of 50 mg/kg of compound; No inhibition; conditions: route oral
[28] = test system: Mus musculus; assay: Inhibition of conditioned avoidance response in mice when administered perorally; conditions: po
Summary of the method: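 One-way active avoidance in male Std-ddY mice in a dark/light two-compartment box. Mice trained to move to the lit side on a warning stimulus to escape floor shock; groups of 10 avoiding at >80% in 10 trials. Compound po in 0.5% tragacanth. ED50 is the dose halving avoidance rate (Litchfield-Wilcoxon).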

[29] = test system: Mus musculus; assay: Concentration of compound that causes catalepsy in the mice when administered perorally; conditions: po
Summary of the method: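 Male Std-ddY mice were dosed orally, vehicle 0.5% aqueous tragacanth. At 2 h, forepaws were placed on a rod 4.5 cm high. Failure to remove the paws within 30 s in three successive trials was scored cataleptic. ED50 was the dose giving catalepsy in 50% of mice (Litchfield-Wilcoxon).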

[30] = test system: Rattus norvegicus; assay: Inhibition of self-stimulation response in rats when administered perorally.; conditions: po
Summary of the method: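 Male Wistar HLA rats (300-400 g) with chronic electrodes in the lateral posterior hypothalamus, lever-pressing steadily at 50-100/min. Self-stimulation counted for 10 min before and 2 h after oral dosing. ED50 is the dose causing ≥50% rate inhibition in half the rats (Litchfield-Wilcoxon).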

[31] = test system: Mus musculus; assay: Concentration of compound that causes ptosis in the mice when administered perorally; conditions: po
Summary of the method: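 Five male Std-ddY mice per group were dosed orally in 0.5% aqueous tragacanth. At 2 h, eyelid closure was scored macroscopically (8 open to 0 fully closed). Group mean scores formed a dose-response curve. ED50 was the dose reducing the mean score to 50%.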

[32] = test system: Mus musculus; assay: Antireserpine activity (RES) of mice after peroral administration of mg/kg of compound; Slight inhibition (31-50%)
[33] = test system: Mus musculus; assay: Antiexploratory activity (EXPL) of mice determined by an antimex activity meter, mg/kg of dose was administered perorally; Slight inhibition (31-50%)
[34] = test system: Mus musculus; assay: Antitremorine activity(TRM) of mice after peroral administration of mg/kg of compound; No inhibition
[35] = test system: Mus musculus; assay: Exploratory activity of mice determined by an antimex activity meter, 100 mg/kg of dose was administered perorally; conditions: route oral; summary of the method: as §2
[36] = test system: Mus musculus; assay: Antiexploratory activity (EXPL) of mice determined by an antimex activity meter, 100 mg/kg of dose was administered perorally; potent inhibition; conditions: route oral
[37] = test system: Mus musculus; assay: Antitremorine activity(TRM) of mice after peroral administration of 100 mg/kg of compound; Slight inhibition (31-50%); conditions: route oral
[38] = test system: Mus musculus; assay: Antiexploratory activity (EXPL) of mice determined by an antimex activity meter, 50 mg/kg of dose was administered perorally; Slight inhibition (31-50%); conditions: route oral
[39] = test system: Mus musculus; assay: Antireserpine activity(RES) of mice after peroral administration of 50 mg/kg of compound; No inhibition; conditions: route oral

Fc1ccc(C2=CCc3ccccc3N=C2N2CCN(C3CCCCC3)CC2)cc1.O=C(O)/C=C/C(=O)O
inhibition in vivo at 10 mg/kg [1]: 51%
inhibition in vivo at 1 mg/kg [2]: 46%
inhibition in vivo at 10 mg/kg [3]: 61.4%
inhibition in vivo at 50 mg/kg [4]: 84.6%
Control [5]: 244%
Control [6]: 343%
Control [7]: 295%
Control [8]: 334%
inhibition in vivo at 50 mg/kg [9]: > 71%

CN1CCN(C2=Nc3ccccc3CC=C2c2cccnc2)CC1
inhibition in vivo at 100 mg/kg [10]: > 71%
inhibition in vivo at 100 mg/kg [11]: < 30%
inhibition in vivo at 100 mg/kg [12]: < 30%
Activity [13]: 0

CN1CCN(C2=Nc3ccc(Cl)cc3CC=C2c2ccccc2)CC1.Cl.Cl
inhibition in vivo at 100 mg/kg [14]: > 71%
ED50 [15]: 89.4 mg/kg
inhibition in vivo at 100 mg/kg [16]: < 30%
Activity [17]: 4
Activity [18]: 0
ED50 [19]: 42.9 mg/kg
inhibition in vivo at 100 mg/kg [20]: < 30%

CCN1CCN(C2=Nc3ccc(Cl)cc3CC=C2c2ccccc2)CC1.Cl.Cl
inhibition in vivo at 100 mg/kg [14]: > 71%
ED50 [15]: 93.1 mg/kg
Activity [17]: 4
Activity [18]: 0
inhibition in vivo at 100 mg/kg [21]: < 30%
inhibition in vivo at 100 mg/kg [12]: < 30%
ED50 [19]: 34.7 mg/kg
inhibition in vivo at 10 mg/kg [22]: 31%

CN1CCN(C2=Nc3ccccc3CC=C2c2ccc(F)cc2)CC1.Cl.Cl
ED50 [23]: 0.28 mg/kg
inhibition in vivo at 1 mg/kg [2]: 100%
inhibition in vivo at 10 mg/kg [3]: 43.3%
ED50 [24]: 8.15 mg/kg
inhibition in vivo at 50 mg/kg [4]: 79.3%
inhibition in vivo at 50 mg/kg [25]: > 70%
Control [5]: 188%
inhibition in vivo at 10 mg/kg [26]: 31%
Control [6]: 400%
inhibition in vivo at 50 mg/kg [27]: < 30%
Control [7]: 197%
Control [8]: 306%
ED50 [28]: 14.6 mg/kg
ED50 [29]: 21.5 mg/kg
ED50 [30]: 4.05 mg/kg
ED50 [31]: 61 mg/kg

Cl.Cl.OCCN1CCN(C2=Nc3ccccc3CC=C2c2ccccc2)CC1
Inhibition [32]: 31%
ED50 [15]: > 100 mg/kg
Inhibition [33]: 31%
Inhibition [34]: <30%
Activity [13]: 0

Cl.Cl.OCCN1CCN(C2=Nc3ccccc3CC=C2c2ccc(Cl)cc2)CC1
inhibition in vivo at 100 mg/kg [35]: 57.3%
ED50 [23]: 0.19 mg/kg
inhibition in vivo at 1 mg/kg [2]: 95.5%
inhibition in vivo at 100 mg/kg [36]: > 71%
inhibition in vivo at 10 mg/kg [3]: 40.8%
ED50 [24]: 73.1 mg/kg
Control [5]: 186%
Control [6]: 382%
Control [7]: 265%
Control [8]: 289%
ED50 [28]: 38.1 mg/kg
ED50 [29]: 66.8 mg/kg
inhibition in vivo at 100 mg/kg [21]: < 30%
inhibition in vivo at 100 mg/kg [37]: 31%
Activity [13]: 0
ED50 [30]: 25.4 mg/kg
ED50 [31]: 88.7 mg/kg

Cl.Cl.OCCN1CCN(C2=Nc3ccccc3CC=C2c2ccc(Br)cc2)CC1
inhibition in vivo at 1 mg/kg [2]: 72.5%
inhibition in vivo at 10 mg/kg [3]: 31.9%
inhibition in vivo at 50 mg/kg [38]: 31%
inhibition in vivo at 50 mg/kg [4]: 36.1%
Control [5]: 106%
inhibition in vivo at 50 mg/kg [39]: < 30%
Control [6]: 335%
inhibition in vivo at 100 mg/kg [11]: < 30%
Control [7]: 181%
Control [8]: 291%
Activity [13]: 0
